Reference: paper PMC3220529 (The Journal of Biological Chemistry, 2011)
Entries after “also recorded” stand apart in the source; their conditions may differ.

How the values were obtained:
[1] = target: S100A10-annexin A2 hybrid protein (A10A2) dimer (Oryctolagus cuniculus, UniProt Q6SQH4, C83S); experiment: NMR titration; type: binding, rabbit; conditions: pH 7.0
[2] = system: S100A10; type: binding, rabbit; conditions: absence of annexin A2 peptide; data not shown
[3] = target: T1, A10A2 hybrid protein (dimer) (Oryctolagus cuniculus, UniProt Q6SQH4, C83S); experiment: Fluorescence titration of acrylodan-labeled A10A2 with AHNAK5; type: binding, rabbit; conditions: shifted from near 495 nm; intensity decreased; pH 7.4
Procedure, shortened: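 Rabbit S100A10(C82S)–annexin A2 hybrid was made as a GST fusion in E. coli, cleaved with PreScission, and labelled with acrylodan. 167 nM labelled protein in 20 mM Tris-HCl, 120 mM NaCl, 1 mM DTT, pH 7.4, was stirred at room temperature. Peptide was added stepwise with 2 min stirring each. Excitation 375 nm, emission 400–600 nm, ΔF at 500 nm. Duplicate titrations were globally fit 1:1 for Kd.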

[4] = system: S100A10; experiment: Fluorescence titration of acrylodan-labeled S100A10 with AHNAK5; type: binding, rabbit; conditions: absence of annexin A2 peptide
[5] = target: T1, A10A2 hybrid protein (dimer); experiment: Isothermal titration calorimetry of AHNAK5 into A10A2; type: binding, rabbit
[6] = system: A10A2; experiment: Peptide array of AHNAK C terminus probed with Alexa Fluor 680-A10A2; type: binding, rabbit; conditions: 18-residue peptides shifted by 3 residues, Alexa-A10A2 0.2 μM, 2 h, 700 nm
Procedure, shortened: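 330 spots of 18-residue AHNAK peptides (residues 4884–5890, 3-residue offset) were Fmoc-synthesized on […]. Membranes were methanol-hydrated, washed in TBS + 0.05% Tween, and blocked 1 h with skim milk. A10A2 is a rabbit S100A10(C82S)–annexin A2 hybrid made in E. coli.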

[7] = target: S100A10-annexin A2 (Oryctolagus cuniculus, UniProt Q6SQH4, C83S); experiment: Overall binding of AHNAK5 to S100A10-annexin A2; parameters: species or system rabbit; conditions: S100A10 without annexin A2 peptide; discussion statement
[8] = target: S100A10^C82S (rabbit S100A10 with Cys82 changed to Ser) (rabbit); experiment: native MS
[9] = target: S100A10^C82S-annexin A2 hybrid protein (A10A2) (rabbit | not stated); experiment: native MS
[10] = target: non-covalent complex of S100A10 (C82S) dimer with two annexin A2 peptides (residues 1-15) (rabbit | not stated); experiment: native MS
[11] = target: S100A10^C82S-annexin A2 hybrid protein (A10A2) (rabbit | not stated); experiment: NMR titration
[12] = target: S100A10^C82S-annexin A2 hybrid protein (A10A2) (rabbit | not stated); experiment: ITC
[13] = target: acrylodan-labeled A10A2 hybrid protein (rabbit | not stated); experiment: other fluorescence titration

## Ac-GKVTFPKMKIPKFTFSGREL-NH2 [AHNAK5]
[1]; 1H-15N HSQC, 0.5 mM A10A2 (protomer), 0.25 mM AHNAK5, 35 °C
  exchange regime / peak doubling on AHNAK5 binding, A10A2: disappearance of peaks from S100A10 and the appearance of new resonances on the slow exchange time scale; also recorded: resonances from the annexin A2 portion of A10A2 also exhibited peak doubling
[1]; inflection point of peak intensity changes, 35 °C
  stoichiometry AHNAK5 : A10A2 dimer, NMR: one AHNAK5 peptide to one A10A2 dimer
[2]
  interaction with S100A10 without annexin A2, NMR: did not show an interaction between S100A10 and AHNAK5; also recorded: no evidence for interaction of AHNAK5 with S100A10 in the absence of annexin A2
  precipitation during titration of S100A10 with AHNAK5: prone to precipitation
[3]
  acrylodan-A10A2 fluorescence maximum upon addition of AHNAK5: 500 nm
[4]
  interaction with S100A10, fluorescence: little wavelength shift, suggestive of a poor interaction
[5]; ITC
  entropy change: positive entropy change
[5]; ITC, 35 °C, pH 7.2
  ΔH (binding enthalpy): -10 ± 0.096 kcal/mol
  ΔS (entropy change): 0.00201 kcal/mol
[5]; single binding site fit, 35 °C, pH 7.2
  n (binding sites), ITC: 1.02
[6]
  A10A2 binding in peptide array (intensity, words): strong interaction with A10A2
[7]
  interaction in experiments lacking annexin A2 peptide (summary): little or no observable interaction

## S100A10^C82S (rabbit S100A10 with Cys82 changed to Ser) (natural protein)
[8]
  stoichiometry N: 2

## S100A10^C82S-annexin A2 hybrid protein (A10A2)
[9]
  stoichiometry N: 2

## sequence a: AHNAK array region Thr4917–Gly4940 (overlapping 18-residue peptides) (TAPDVDLHLKAPKIGFSGPKLEGG)
[6]
  A10A2 binding in peptide array (intensity, words): best interaction with A10A2

## sequence b: AHNAK array region Asp4959–Pro4994; most intense spot 4968–4985 (DSPDINIEGPDVKIPKFKKPKFGFGAKSPKADIKSP)
[6]
  A10A2 binding in peptide array (intensity, words): best interaction with A10A2; also recorded: most intense binding at any one spot

## sequence c: AHNAK array region Pro5220–Ile5243 (PDVDLQGPEAKIKFPKFSMPKIGI)
[6]
  A10A2 binding in peptide array (intensity, words): best interaction with A10A2

## sequence d: AHNAK array region Asn5607–Ile5633 (NLDTSKFAGGLHFSGPKVEGGVKGGQI)
[6]
  A10A2 binding in peptide array (intensity, words): best interaction with A10A2

## sequence e: AHNAK array region Gly5652–Gly5675; most intense spot 5652–5669 (GSGKVTFPKMKIPKFTFSGRELVG)
[6]
  A10A2 binding in peptide array (intensity, words): best interaction with A10A2; also recorded: most intense binding at any one spot

## sequence f: AHNAK array region Ser5703–Thr5729 (SEVKLKKSKIKMPKFNFSKPKGKGGVT)
[6]
  A10A2 binding in peptide array (intensity, words): best interaction with A10A2

## sequence g: AHNAK array region Ala5757–Ser5780 (AEAEASSPKGKFSLFKSKKPRHRS)
[6]
  A10A2 binding in peptide array (intensity, words): best interaction with A10A2

## sequence h: AHNAK array region Leu5808–Glu5837 (LEGGKVKGKHGKLKFGTFGGLGSKSKGHYE)
[6]
  A10A2 binding in peptide array (intensity, words): best interaction with A10A2

## Ac-STVHEILSKLSLEGD-NH2 [annexin A2 peptide (residues 1-15)]
[8]
  stoichiometry N (annexin A2 peptides per S100A10 dimer): 2

## Ac-GKVTFPKMKIPKFTFSGREL-NH2 [AHNAK5 peptide (AHNAK residues Gly5654-Leu5673)]
[9]
  stoichiometry N (AHNAK5 per A10A2 dimer): 1
[10]
  stoichiometry N: 1
[11]
  Kd: < 1000 nM
  stoichiometry N (AHNAK5 per A10A2 dimer): 1
[12]
  Kd: 28 nM
  dH: -10 kcal/mol
  stoichiometry N (AHNAK5 per A10A2 dimer): 1.02
[13]
  Kd: 35 nM
